According to ChEMBL document CHEMBL2417372, “Design, synthesis, and mechanism of action of 2-(3-hydroxy-5-methoxyphenyl)-6-pyrrolidinylquinolin-4-one as a potent anticancer lead” (Bioorg Med Chem Lett, 2013):

How the values were obtained:
Tubulin (Homo sapiens) = Tubulin (Homo sapiens) (UniProt P68371+Q9H4B7+P0DPH7+P68366+Q13509+Q71U36+P04350+Q3ZCM7+P07437+P68363+Q9BQE3+Q6PEY2+Q13885+Q9BVA1+Q9BUF5); assay: Inhibition of tubulin polymerization in human NCI-H522 cells assessed as beta-tubulin accumulation in cytoskeletal fraction after 24 hrs by Western blot analysis; type: cell-based
Outline: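 NCI-H522 cells were exposed for 24 h to compound (10, 30 or 100 nM) or DMSO vehicle. They were then lysed 5 min at 37 °C in hypotonic buffer (1 mM MgCl2, 2 mM EGTA, 0.5% NP-40, protease inhibitors, 20 mM Tris-HCl pH 6.8) and centrifuged at 15,000 × g for 10 min at 25 °C. α- and β-tubulin were assessed in the cytoskeletal fraction.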

NCI-H522 = assay: Cytotoxicity against human NCI-H522 cells after 48 hrs by MTT assay; type: functional, cell-based; details: NCI-H522, 48 h
HL-60 = assay: Cytotoxicity against human HL60 cells after 48 hrs; type: functional, cell-based; details: HL-60, 48 h
Outline: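 MTT viability assay on log-phase cells at 37 °C, exposed to compound or DMSO vehicle for 48 h. MTT (1 mg/mL in PBS) was then added for 2 h, and absorbance was read at 570 nm with 630 nm correction. IC50 is the concentration giving 50% proliferation inhibition. Cells were cultured in 5% CO2: HL-60 in RPMI-1640 with 10% FBS; Hep3B in DMEM/F12 with 10% FBS; Detroit 551 in DMEM with 10% FBS.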

BT-549 = assay: Cytotoxicity against human BT549 cells after 48 hrs; type: functional; details: BT-549, 48 h
DU-145 = assay: Cytotoxicity against human DU145 cells after 48 hrs; type: functional; details: DU-145, 48 h
MCF7 = assay: Cytotoxicity against human MCF7 cells after 48 hrs; type: functional; details: MCF7, 48 h
SN12C = assay: Cytotoxicity against human SN12C cells after 48 hrs; type: functional
ACHN = assay: Cytotoxicity against human ACHN cells after 48 hrs; type: functional
CAKI-1 = assay: Cytotoxicity against human CAKI-1 cells after 48 hrs; type: functional; details: CAKI-1, 48 h
A498 = assay: Cytotoxicity against human A498 cells after 48 hrs; type: functional; details: A498, 48 h
SK-OV-3 = assay: Cytotoxicity against human SKOV3 cells after 48 hrs; type: functional; details: SK-OV-3, 48 h
[1] = Cytotoxicity against human NCI-ADR-RES cells after 48 hrs; type: functional
OVCAR-8 = assay: Cytotoxicity against human OVCAR8 cells after 48 hrs; type: functional; details: OVCAR-8, 48 h
SK-MEL-28 = assay: Cytotoxicity against human SK-MEL-28 cells after 48 hrs; type: functional; details: SK-MEL-28, 48 h
SK-MEL-2 = assay: Cytotoxicity against human SK-MEL-2 cells after 48 hrs; type: functional; details: SK-MEL-2, 48 h
Outline: (§1)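 Tested in the NCI-60 human cancer cell line panel. Results are given as log concentrations: GI50 reduced cell growth to 50% […], TGI caused total growth inhibition, and LC50 killed 50% of the test population.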

MDA-MB-435 = assay: Cytotoxicity against human MDA-MB-435 cells after 48 hrs; type: functional; details: MDA-MB-435, 48 h
M14 = assay: Cytotoxicity against human M14 cells after 48 hrs; type: functional; details: M14, 48 h
U-251 = assay: Cytotoxicity against human U251 cells after 48 hrs; type: functional; details: U-251, 48 h
SNB-75 = assay: Cytotoxicity against human SNB75 cells after 48 hrs; type: functional; details: SNB-75, 48 h
SF-539 = assay: Cytotoxicity against human SF539 cells after 48 hrs; type: functional; details: SF-539, 48 h
SNB-19 = assay: Cytotoxicity against human SNB19 cells after 48 hrs; type: functional; details: SNB-19, 48 h
SF-295 = assay: Cytotoxicity against human SF295 cells after 48 hrs; type: functional; details: SF-295, 48 h
SF-268 = assay: Cytotoxicity against human SF268 cells after 48 hrs; type: functional; details: SF-268, 48 h
HCT-15 = assay: Cytotoxicity against human HCT15 cells after 48 hrs; type: functional; details: HCT-15, 48 h
HCT-116 = assay: Cytotoxicity against human HCT116 cells after 48 hrs; type: functional; details: HCT-116, 48 h
COLO 205 = assay: Cytotoxicity against human COLO205 cells after 48 hrs; type: functional; details: COLO 205, 48 h
NCI-H23 = assay: Cytotoxicity against human NCI-H23 cells after 48 hrs; type: functional; details: NCI-H23, 48 h
[2] = Cytotoxicity against human EKVX cells after 48 hrs; type: functional; outline: as §1
RPMI-8226 = assay: Cytotoxicity against human RPMI8226 cells after 48 hrs; type: functional; details: RPMI-8226, 48 h
K562 = assay: Cytotoxicity against human K562 cells after 48 hrs; type: functional; details: K562, 48 h
MOLT-4 = assay: Cytotoxicity against human MOLT4 cells after 48 hrs; type: functional; details: MOLT-4, 48 h
CCRF-CEM = assay: Cytotoxicity against human CCRF-CEM cells after 48 hrs; type: functional
[3] = read-out: pLC50 (the source's name) (converted)

## COc1cc(O)cc(-c2cc(=O)c3cc(N4CCCC4)ccc3[nH]2)c1
Tubulin (Homo sapiens)
  inhibition: Dose-dependent effect
NCI-H522
  IC50: 42.3 nM
HL-60
  IC50: 100 nM
BT-549
  GI50: 37.1 nM
BT-549; [3]
  CC50: > 100000 nM
BT-549; read-out: pTGI
  TGI: > 100000 nM
DU-145
  GI50: 30.9 nM
DU-145; [3]
  CC50: > 100000 nM
DU-145; read-out: pTGI (converted)
  TGI: 257 nM
MCF7
  GI50: 47.9 nM
MCF7; [3]
  CC50: > 100000 nM
MCF7; read-out: pTGI
  TGI: > 100000 nM
SN12C
  GI50: 72.4 nM
SN12C; [3]
  CC50: > 100000 nM
SN12C; read-out: pTGI
  TGI: > 100000 nM
ACHN
  GI50: 77.6 nM
ACHN; [3]
  CC50: > 100000 nM
ACHN; read-out: pTGI
  TGI: > 100000 nM
CAKI-1
  GI50: 83.2 nM
CAKI-1; [3]
  CC50: > 100000 nM
CAKI-1; read-out: pTGI
  TGI: > 100000 nM
A498
  GI50: 4070 nM
A498; [3]
  CC50: > 100000 nM
A498; read-out: pTGI
  TGI: > 100000 nM
SK-OV-3
  GI50: 23.4 nM
SK-OV-3; [3]
  CC50: > 100000 nM
SK-OV-3; read-out: pTGI (converted)
  TGI: 25100 nM
[1]
  GI50: 61.7 nM
[1]; [3]
  CC50: > 100000 nM
[1]; read-out: pTGI (converted)
  TGI: 513 nM
OVCAR-8
  GI50: 38.9 nM
OVCAR-8; [3]
  CC50: > 100000 nM
OVCAR-8; read-out: pTGI (converted)
  TGI: 31600 nM
SK-MEL-28
  GI50: 74.1 nM
SK-MEL-28; [3]
  CC50: > 100000 nM
SK-MEL-28; read-out: pTGI
  TGI: > 100000 nM
SK-MEL-2
  GI50: 28.2 nM
SK-MEL-2; [3]
  CC50: 87100 nM
MDA-MB-435
  GI50: 10 nM
MDA-MB-435; read-out: pTGI (converted)
  TGI: 29.5 nM
M14
  GI50: 30.2 nM
M14; [3]
  CC50: > 100000 nM
M14; read-out: pTGI (converted)
  TGI: 15800 nM
U-251
  GI50: 46.8 nM
U-251; [3]
  CC50: 87100 nM
U-251; read-out: pTGI (converted)
  TGI: 14500 nM
SNB-75
  GI50: 34.7 nM
SNB-75; [3]
  CC50: 77600 nM
SNB-75; read-out: pTGI (converted)
  TGI: 13200 nM
SF-539
  GI50: 28.8 nM
SF-539; [3]
  CC50: > 100000 nM
SF-539; read-out: pTGI
  TGI: > 100000 nM
SNB-19
  GI50: 74.1 nM
SNB-19; [3]
  CC50: > 100000 nM
SNB-19; read-out: pTGI
  TGI: > 100000 nM
SF-295
  GI50: 110 nM
SF-295; read-out: pTGI (converted)
  TGI: 11200 nM
SF-268
  GI50: 25.7 nM
SF-268; [3]
  CC50: > 100000 nM
SF-268; read-out: pTGI
  TGI: > 100000 nM
HCT-15
  GI50: 53.7 nM
HCT-15; [3]
  CC50: > 100000 nM
HCT-15; read-out: pTGI
  TGI: > 100000 nM
HCT-116
  GI50: 35.5 nM
HCT-116; [3]
  CC50: > 100000 nM
HCT-116; read-out: pTGI
  TGI: > 100000 nM
COLO 205
  GI50: 53.7 nM
COLO 205; read-out: pTGI (converted)
  TGI: 219 nM
NCI-H23
  GI50: 126 nM
NCI-H23; [3]
  CC50: > 100000 nM
NCI-H23; read-out: pTGI (converted)
  TGI: 81300 nM
[2]; [3]
  CC50: > 100000 nM
[2]; read-out: pTGI
  TGI: > 100000 nM
RPMI-8226
  GI50: 468 nM
RPMI-8226; [3]
  CC50: > 100000 nM
RPMI-8226; read-out: pTGI
  TGI: > 100000 nM
K562
  GI50: 23.4 nM
K562; [3]
  CC50: > 100000 nM
K562; read-out: pTGI
  TGI: > 100000 nM
MOLT-4
  GI50: 34.7 nM
MOLT-4; [3]
  CC50: > 100000 nM
MOLT-4; read-out: pTGI
  TGI: > 100000 nM
CCRF-CEM
  GI50: 32.4 nM
CCRF-CEM; [3]
  CC50: > 100000 nM
CCRF-CEM; read-out: pTGI
  TGI: > 100000 nM
